Data on three compounds can be found in ChEMBL document CHEMBL1152541, “Staurosporine tethered peptide ligands that target cAMP-dependent protein kinase (PKA): optimization and selectivity profiling” (Bioorg Med Chem, 2009).

Assay [1] concerns Mast/stem cell growth factor receptor Kit (Homo sapiens), P10721 [V559D,T670I]. In words: Binding affinity to human KIT V559D,T670I mutant at 500 nM by cell-based competition binding assay relative to control in presence of DTT. A digest of the protocol:
(§1)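 Competition binding screen (Ambit) across a panel of 90 kinases, scoring test ligand displacement of each kinase's binding relative to control. The screen ran under reducing conditions with 7.5 mM DTT.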

Assay [2] deals with Cyclin-dependent kinase 19 (Homo sapiens) (UniProt Q9BWU1). In words: Binding affinity to human CDK11 at 500 nM by cell-based competition binding assay relative to control in presence of DTT. A digest of the protocol: (§2)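 Kinase binding profiling ran on a commercial (Ambit) competitive binding screen against a panel of 90 kinases. The screen used reducing conditions with 7.5 mM DTT. To withstand the DTT, the bivalent ligand was tested as its amide isostere, with the disulfide replaced. A staurosporine derivative carrying a 3 β-alanine linker was run as the reference compound.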
Chain of Cyclin-dependent kinase 19 (Homo sapiens) (Q9BWU1 whole entry): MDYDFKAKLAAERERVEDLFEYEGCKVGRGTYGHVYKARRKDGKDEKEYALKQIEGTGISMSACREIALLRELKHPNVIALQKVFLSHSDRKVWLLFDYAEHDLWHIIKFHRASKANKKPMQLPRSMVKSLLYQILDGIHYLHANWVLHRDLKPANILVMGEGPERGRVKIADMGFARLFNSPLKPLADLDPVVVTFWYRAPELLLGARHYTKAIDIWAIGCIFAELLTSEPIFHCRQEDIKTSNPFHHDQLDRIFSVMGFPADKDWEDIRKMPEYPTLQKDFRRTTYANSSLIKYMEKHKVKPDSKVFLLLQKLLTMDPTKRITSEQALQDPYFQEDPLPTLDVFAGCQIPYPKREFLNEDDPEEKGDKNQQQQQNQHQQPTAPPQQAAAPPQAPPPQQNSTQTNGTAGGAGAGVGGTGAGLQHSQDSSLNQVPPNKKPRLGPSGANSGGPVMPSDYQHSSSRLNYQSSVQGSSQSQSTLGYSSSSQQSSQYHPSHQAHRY

Assay [3] has as its target MAP kinase-activated protein kinase 2 (Homo sapiens) (UniProt P49137). In words: Binding affinity to human MAPKAPK2 at 500 nM by cell-based competition binding assay relative to control in presence of DTT. A digest of the protocol: as §1
Assay [4] concerns the target T1, NUAK family SNF1-like kinase 2 (Homo sapiens) (UniProt Q9H093).
T1 sequence (whole entry): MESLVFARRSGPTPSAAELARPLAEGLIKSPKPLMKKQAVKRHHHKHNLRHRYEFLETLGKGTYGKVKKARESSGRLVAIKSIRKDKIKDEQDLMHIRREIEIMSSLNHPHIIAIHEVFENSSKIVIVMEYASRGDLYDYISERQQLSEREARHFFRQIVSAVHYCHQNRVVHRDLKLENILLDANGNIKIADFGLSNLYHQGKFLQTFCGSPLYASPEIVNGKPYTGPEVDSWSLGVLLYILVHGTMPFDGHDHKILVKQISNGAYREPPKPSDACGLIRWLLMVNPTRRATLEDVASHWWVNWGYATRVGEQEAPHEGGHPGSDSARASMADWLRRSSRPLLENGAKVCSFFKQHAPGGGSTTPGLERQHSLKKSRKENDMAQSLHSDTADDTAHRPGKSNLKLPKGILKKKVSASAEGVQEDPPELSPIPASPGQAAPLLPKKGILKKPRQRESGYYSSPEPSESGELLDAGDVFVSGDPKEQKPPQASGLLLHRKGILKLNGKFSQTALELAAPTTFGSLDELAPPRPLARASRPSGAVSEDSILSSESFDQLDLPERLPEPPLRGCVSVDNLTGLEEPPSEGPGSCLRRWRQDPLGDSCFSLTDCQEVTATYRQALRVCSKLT
Description: Binding affinity to human SNARK at 500 nM by cell-based competition binding assay relative to control in presence of DTT.

The target of assay [5] is 3-phosphoinositide-dependent protein kinase 1 (Homo sapiens) (UniProt O15530). Description: Ratio of compound to staurosporine binding affinity to PDK1 in presence of DTT.
Chain of 3-phosphoinositide-dependent protein kinase 1 (Homo sapiens) (O15530 whole entry, looked up): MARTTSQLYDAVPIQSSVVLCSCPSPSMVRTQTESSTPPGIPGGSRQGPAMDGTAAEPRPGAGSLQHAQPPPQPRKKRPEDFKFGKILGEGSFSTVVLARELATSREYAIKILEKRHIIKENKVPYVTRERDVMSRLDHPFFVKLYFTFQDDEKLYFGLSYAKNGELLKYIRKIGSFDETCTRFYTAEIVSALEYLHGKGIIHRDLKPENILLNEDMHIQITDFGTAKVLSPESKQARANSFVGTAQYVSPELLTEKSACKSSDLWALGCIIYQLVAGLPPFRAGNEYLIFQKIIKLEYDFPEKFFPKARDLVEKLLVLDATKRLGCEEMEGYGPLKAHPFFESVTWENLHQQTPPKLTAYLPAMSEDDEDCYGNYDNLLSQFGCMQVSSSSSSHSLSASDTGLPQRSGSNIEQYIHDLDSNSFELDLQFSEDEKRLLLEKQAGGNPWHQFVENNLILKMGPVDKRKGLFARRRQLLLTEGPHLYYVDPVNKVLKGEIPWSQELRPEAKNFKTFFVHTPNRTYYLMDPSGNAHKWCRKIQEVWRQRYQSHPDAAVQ
Assay [6] addresses T1, NUAK family SNF1-like kinase 2 (Homo sapiens). In words: Binding affinity to human SNARK at 200 nM by cell-based competition binding assay relative to control in presence of DTT.
Assay [7] deals with T2, Serine/threonine-protein kinase PLK4 (Homo sapiens) (UniProt O00444).
T2 sequence (whole entry): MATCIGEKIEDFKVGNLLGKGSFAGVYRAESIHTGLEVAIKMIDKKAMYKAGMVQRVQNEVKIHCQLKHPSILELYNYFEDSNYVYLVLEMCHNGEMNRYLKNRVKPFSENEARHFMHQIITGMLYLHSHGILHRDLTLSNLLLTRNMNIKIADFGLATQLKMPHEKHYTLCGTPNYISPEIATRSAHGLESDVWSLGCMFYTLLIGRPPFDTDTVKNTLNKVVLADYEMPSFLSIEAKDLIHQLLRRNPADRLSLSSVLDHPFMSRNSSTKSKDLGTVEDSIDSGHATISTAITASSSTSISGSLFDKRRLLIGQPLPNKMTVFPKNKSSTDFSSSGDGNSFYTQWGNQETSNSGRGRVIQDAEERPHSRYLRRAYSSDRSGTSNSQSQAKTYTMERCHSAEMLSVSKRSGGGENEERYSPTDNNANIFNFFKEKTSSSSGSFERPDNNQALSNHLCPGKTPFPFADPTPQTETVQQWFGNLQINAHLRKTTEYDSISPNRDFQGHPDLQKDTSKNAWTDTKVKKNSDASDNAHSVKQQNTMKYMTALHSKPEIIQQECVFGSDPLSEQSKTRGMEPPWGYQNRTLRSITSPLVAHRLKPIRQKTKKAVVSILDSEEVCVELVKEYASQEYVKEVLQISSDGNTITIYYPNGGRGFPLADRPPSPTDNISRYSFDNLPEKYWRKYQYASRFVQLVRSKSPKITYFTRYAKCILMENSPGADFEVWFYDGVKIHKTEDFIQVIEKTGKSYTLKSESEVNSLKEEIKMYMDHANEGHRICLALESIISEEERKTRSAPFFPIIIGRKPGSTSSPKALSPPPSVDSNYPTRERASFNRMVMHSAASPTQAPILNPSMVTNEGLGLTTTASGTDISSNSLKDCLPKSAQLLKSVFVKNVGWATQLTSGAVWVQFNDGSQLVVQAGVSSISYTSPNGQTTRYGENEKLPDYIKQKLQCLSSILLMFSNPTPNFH
Description: Binding affinity to human PLK4 at 200 nM by cell-based competition binding assay relative to control in presence of DTT.

For assay [8], the system named is Serine/threonine-protein kinase B-raf (Homo sapiens), P15056 [V600E]. In words: Binding affinity to human BRAF V600E mutant at 200 nM by cell-based competition binding assay relative to control in presence of DTT. A digest of the protocol:
as §2

Assay [9] deals with Cyclin-dependent kinase 16 (Homo sapiens) (UniProt Q00536). Description: Binding affinity to human PCTK1 at 200 nM by cell-based competition binding assay relative to control in presence of DTT.
For assay [10], the target named is Mitogen-activated protein kinase 3 (Homo sapiens) (UniProt P27361). In words: Binding affinity to human ERK1 at 200 nM by cell-based competition binding assay relative to control in presence of DTT. A digest of the protocol: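 Commercial (Ambit) competitive kinase-binding panel of 90 kinases measured the binding profile. Run under reducing conditions of 7.5 mM DTT. Binding is expressed relative to control.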
Chain of Mitogen-activated protein kinase 3 (Homo sapiens) (P27361 whole entry): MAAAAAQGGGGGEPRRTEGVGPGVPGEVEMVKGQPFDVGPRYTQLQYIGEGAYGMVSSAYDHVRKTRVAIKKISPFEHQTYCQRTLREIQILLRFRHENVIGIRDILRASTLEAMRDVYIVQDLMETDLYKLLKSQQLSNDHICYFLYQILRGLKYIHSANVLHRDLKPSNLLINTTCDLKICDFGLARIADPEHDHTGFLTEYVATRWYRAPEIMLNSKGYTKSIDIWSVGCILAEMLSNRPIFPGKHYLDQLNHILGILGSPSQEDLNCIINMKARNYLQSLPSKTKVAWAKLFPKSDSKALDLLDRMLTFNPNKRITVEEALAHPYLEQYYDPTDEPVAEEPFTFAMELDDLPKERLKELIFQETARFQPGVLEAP

Assay [11] addresses Serine/threonine-protein kinase pim-3 (Homo sapiens) (UniProt Q86V86). Description: Binding affinity to human PIM3 at 50 nM by cell-based competition binding assay relative to control in presence of DTT.
Assay [12] concerns the target Serine/threonine-protein kinase 32C (Homo sapiens) (UniProt Q86UX6). In words: Binding affinity to human YANK3 at 50 nM by cell-based competition binding assay relative to control in presence of DTT.
In assay [13] the test system is Serine/threonine-protein kinase B-raf (Homo sapiens), P15056 [V600E]. Description: Binding affinity to human BRAF V600E mutant at 50 nM by cell-based competition binding assay relative to control in presence of DTT. A digest of the protocol: as §2
Chain of Serine/threonine-protein kinase B-raf (Homo sapiens), P15056 [V600E] (P15056 whole entry V600E): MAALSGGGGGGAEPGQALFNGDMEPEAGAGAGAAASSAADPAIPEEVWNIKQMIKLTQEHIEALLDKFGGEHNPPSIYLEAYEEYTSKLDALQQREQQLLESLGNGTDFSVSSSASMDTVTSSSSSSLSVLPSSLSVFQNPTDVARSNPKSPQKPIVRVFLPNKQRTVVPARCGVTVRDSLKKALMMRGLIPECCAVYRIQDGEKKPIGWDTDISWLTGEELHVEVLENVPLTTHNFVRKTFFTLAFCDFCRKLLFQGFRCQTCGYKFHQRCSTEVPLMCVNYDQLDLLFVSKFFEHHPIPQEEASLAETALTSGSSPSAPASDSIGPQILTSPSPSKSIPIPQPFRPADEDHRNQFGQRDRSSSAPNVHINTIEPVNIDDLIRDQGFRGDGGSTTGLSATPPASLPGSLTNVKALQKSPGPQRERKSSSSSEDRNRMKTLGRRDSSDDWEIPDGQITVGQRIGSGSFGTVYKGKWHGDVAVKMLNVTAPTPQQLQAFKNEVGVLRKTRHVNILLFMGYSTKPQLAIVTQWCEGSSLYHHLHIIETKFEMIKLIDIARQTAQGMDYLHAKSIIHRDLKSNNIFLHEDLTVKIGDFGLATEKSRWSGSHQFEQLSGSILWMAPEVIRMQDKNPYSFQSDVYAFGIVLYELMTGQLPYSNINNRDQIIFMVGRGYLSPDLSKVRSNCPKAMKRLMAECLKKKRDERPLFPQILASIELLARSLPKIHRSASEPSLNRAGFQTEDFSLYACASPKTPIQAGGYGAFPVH
For assay [14], the target named is Tyrosine-protein kinase receptor UFO (Homo sapiens) (UniProt P30530). In words: Binding affinity to human AXL at 50 nM by cell-based competition binding assay relative to control in presence of DTT. A digest of the protocol:
as §2

*1 amine or outer side, *2 acyl side, *3 side chain or, on linkers, in order; H or OH if unused. Where a SMILES comes first, the peptide text is derived from it. Bridges are numbered along the chain shown (N, C = ends). [ ]: non-standard residue; d: D form. The star is where a group is joined. Staurosporine = CO[C@@H]1[C@H](N(C)*)C[C@H]2O[C@]1(C)n1c3ccccc3c3c4c(c5c6ccccc6n2c5c31)C(=O)NC4; Suc = O=C(CCC(=O)[*:2])[*:1]; Dap = NC[C@H](N)C(=O)O; βAla = NCCC(=O)O

Chain of MAP kinase-activated protein kinase 2 (Homo sapiens) (P49137 whole entry, looked up): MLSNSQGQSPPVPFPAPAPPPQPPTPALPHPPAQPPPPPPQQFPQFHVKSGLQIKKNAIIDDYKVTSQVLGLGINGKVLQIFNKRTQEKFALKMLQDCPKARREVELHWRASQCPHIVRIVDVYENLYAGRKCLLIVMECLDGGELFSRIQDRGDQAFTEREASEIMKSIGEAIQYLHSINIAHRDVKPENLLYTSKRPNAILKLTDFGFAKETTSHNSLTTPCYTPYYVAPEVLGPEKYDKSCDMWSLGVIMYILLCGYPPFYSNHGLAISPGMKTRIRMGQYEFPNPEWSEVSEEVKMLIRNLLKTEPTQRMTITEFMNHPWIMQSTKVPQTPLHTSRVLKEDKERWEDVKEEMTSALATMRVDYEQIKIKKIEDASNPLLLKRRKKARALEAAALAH
Chain of Mast/stem cell growth factor receptor Kit (Homo sapiens), P10721 [V559D,T670I] (P10721 whole entry V559D/T670I): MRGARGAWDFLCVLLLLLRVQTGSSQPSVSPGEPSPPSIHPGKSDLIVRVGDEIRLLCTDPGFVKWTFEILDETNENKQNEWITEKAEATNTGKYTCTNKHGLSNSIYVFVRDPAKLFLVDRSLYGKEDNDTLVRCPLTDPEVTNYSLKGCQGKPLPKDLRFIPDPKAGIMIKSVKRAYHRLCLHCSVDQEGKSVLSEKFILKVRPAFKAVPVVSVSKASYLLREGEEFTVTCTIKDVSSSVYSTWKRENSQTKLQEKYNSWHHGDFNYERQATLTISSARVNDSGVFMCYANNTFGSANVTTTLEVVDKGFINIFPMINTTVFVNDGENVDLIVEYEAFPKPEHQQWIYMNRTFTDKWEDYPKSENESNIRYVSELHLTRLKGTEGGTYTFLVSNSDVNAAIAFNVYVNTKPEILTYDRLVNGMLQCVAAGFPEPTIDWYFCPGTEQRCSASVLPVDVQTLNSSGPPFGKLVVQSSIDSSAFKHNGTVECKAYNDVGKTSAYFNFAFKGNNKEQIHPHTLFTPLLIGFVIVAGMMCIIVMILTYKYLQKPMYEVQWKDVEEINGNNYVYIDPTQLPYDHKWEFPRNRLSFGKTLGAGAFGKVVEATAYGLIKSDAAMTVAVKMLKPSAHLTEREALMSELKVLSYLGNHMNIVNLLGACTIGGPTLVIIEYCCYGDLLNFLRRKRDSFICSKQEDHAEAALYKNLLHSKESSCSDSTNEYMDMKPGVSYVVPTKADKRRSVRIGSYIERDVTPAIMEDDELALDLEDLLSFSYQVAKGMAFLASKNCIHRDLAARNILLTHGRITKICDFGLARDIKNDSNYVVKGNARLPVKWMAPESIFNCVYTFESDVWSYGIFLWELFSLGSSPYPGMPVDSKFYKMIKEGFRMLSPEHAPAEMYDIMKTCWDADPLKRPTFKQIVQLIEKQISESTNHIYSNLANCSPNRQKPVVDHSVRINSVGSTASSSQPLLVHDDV
Chain of Tyrosine-protein kinase receptor UFO (Homo sapiens) (P30530 whole entry): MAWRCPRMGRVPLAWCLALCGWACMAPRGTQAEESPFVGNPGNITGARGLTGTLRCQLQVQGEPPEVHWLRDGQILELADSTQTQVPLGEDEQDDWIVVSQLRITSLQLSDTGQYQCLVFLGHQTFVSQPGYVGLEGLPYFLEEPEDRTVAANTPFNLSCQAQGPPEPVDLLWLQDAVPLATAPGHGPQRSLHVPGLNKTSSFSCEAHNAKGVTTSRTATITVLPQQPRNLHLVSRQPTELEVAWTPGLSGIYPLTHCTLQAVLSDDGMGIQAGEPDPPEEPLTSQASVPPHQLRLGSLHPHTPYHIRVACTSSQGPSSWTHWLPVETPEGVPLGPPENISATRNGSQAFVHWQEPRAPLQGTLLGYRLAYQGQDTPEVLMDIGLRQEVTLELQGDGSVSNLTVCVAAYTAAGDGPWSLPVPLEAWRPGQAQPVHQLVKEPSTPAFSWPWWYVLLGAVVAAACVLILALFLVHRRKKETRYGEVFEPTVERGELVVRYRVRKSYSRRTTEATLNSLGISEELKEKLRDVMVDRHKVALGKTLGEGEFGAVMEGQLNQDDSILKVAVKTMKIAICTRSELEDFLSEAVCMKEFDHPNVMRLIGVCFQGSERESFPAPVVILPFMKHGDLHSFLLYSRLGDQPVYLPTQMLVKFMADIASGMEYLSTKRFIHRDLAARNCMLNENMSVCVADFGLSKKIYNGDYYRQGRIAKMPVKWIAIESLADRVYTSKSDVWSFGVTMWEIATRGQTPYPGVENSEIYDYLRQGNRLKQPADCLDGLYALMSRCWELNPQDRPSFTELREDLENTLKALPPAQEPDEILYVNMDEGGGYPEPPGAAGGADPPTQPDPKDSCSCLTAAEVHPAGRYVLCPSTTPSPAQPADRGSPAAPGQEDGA

As to `CO[C@@H]1[C@H](N(C)C(=O)CCC(=O)NCCC(=O)NCCC(=O)NCCC(N)=O)C[C@H]2O[C@]1(C)n1c3ccccc3c3c4c(c5c6ccccc6n2c5c31)C(=O)NC4`, the Activity is 4.8% in assay [1], 61% in assay [2], 100% in assay [3] and 3.2% in assay [4]. Moreover, in assay [5], the Selectivity ratio is 52.

Regarding `CO[C@@H]1[C@H](N(C)C(=O)CCC(=O)NCCC(=O)NCCC(=O)NCCC(=O)NCCC(=O)NCCC(=O)NCCC(=O)NCCC(=O)N[C@H]2CSSC[C@@H](C(=O)NCC(N)=O)NC(=O)CNC(=O)[C@H](Cc3ccccc3)NC(=O)[C@H](C(C)C)NC(=O)[C@H](CCCNC(=N)N)NC(=O)[C@H](Cc3ccccc3)NC(=O)[C@H](C(C)C)NC2=O)C[C@H]2O[C@]1(C)n1c3ccccc3c3c4c(c5c6ccccc6n2c5c31)C(=O)NC4` ({Staurosporine-Suc-βAla-βAla-βAla-βAla-βAla-βAla-βAla}-CVFRVFGCG-NH2; disulfide 1-8), the Activity in assay [6] stood at 0.45%; in [7] it was 4.9%; in assay [8] it was 100%; in assay [9], 94%; in assay [10], 100%.

As for `CO[C@@H]1[C@H](N(C)C(=O)CCC(=O)NCCC(=O)NCCC(=O)NCCC(=O)NCCC(=O)NCCC(=O)NCCC(=O)NCCC(=O)N[C@H]2CNC(=O)C[C@@H](C(N)=O)NC(=O)CNC(=O)[C@H](Cc3ccccc3)NC(=O)[C@H](C(C)C)NC(=O)[C@H](CCCNC(=N)N)NC(=O)[C@H](Cc3ccccc3)NC(=O)[C@H](C(C)C)NC2=O)C[C@H]2O[C@]1(C)n1c3ccccc3c3c4c(c5c6ccccc6n2c5c31)C(=O)NC4` ({Staurosporine-Suc-βAla-βAla-βAla-βAla-βAla-βAla-βAla}-[Dap]VFRVFGD-NH2; lactam 1-8), the Activity in assay [11] is 66%; in [12], 100%; in assay [13], 84%; in assay [14], 81%.
